Structures are written as SMILES. Calls of active or inactive are those of the source.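 Rule for the calls, unless noted: active = fluorescence slope higher than the sample average by over 3 SD (cut at about -0.22 in these data, passing the limit was not always enough); inactive = the rest.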

The results in this text go back to PubChem BioAssay.

The nature of assay [1]: inhibitors of TNFa-induced NFkB p65 translocation, primary screen, imaging, HUVEC, MLSMR starter and 10KST1 sets (AID 438;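 active = inhibition above 20% together with a positive visual image hit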;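 note: compound added about 3h40 before a 20 min TNFalpha stimulation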;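 for inhibition: signal is the nuclear over cytoplasmic p65 intensity ratio per well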). The note with it: HUVEC TNFa-induced p65 nuclear translocation; cell count: measured here: nuclei count (cytotoxicity indicator), at 2.08 µM; inhibition: at 2 µM, stronger effect = higher value, 0% TNFa-plus-vehicle, 100% no-TNFa wells.
Assay [2] can be described thus: endothelial E-selectin expression blockers – imaging, HUVEC, immunofluorescence, MLSMR starter and 10KST1 sets, primary screen (AID 487;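 active = visually confirmed hit in the image check and inhibition above 20%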;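 for inhibition: signal is fraction of cell area covered by stained E-selectin grains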;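 for nuclei count: 100% = median nuclei count of all wells on the same plate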). Conditions: HUVEC TNFalpha-induced E-selectin immunofluorescence imaging, at 2 µM; inhibition: stronger effect = higher value; nuclei count: measured here: cell number, toxicity.
Assay [3] can be described thus: Primary imaging screen for DUSP6 inhibitors that restore phospho-Erk in transfected HeLa cells, chemical complementation (AID 609;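 active = compounds giving at least 50% inhibition in the cell-based MKP-3 phosphatase rescue imaging test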;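 for inhibition: phospho-Erk level distribution per well compared with pooled transfected vehicle control wells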). Conditions: HeLa MKP-3 transfected, phospho-Erk imaging KS statistic, at 10 µM, cells stimulated with TPA for 15 min.
For assay [4], the target named is Dual specificity protein phosphatase 6 (Homo sapiens) (UniProt Q16828). The assay is described as above. The note with it: HeLa MKP-3 transfected, phospho-Erk imaging KS statistic; at 10 µM; stronger effect = higher value; cells stimulated with TPA for 15 min.
Chain of Dual specificity protein phosphatase 6 (Homo sapiens) (Q16828 whole entry, looked up): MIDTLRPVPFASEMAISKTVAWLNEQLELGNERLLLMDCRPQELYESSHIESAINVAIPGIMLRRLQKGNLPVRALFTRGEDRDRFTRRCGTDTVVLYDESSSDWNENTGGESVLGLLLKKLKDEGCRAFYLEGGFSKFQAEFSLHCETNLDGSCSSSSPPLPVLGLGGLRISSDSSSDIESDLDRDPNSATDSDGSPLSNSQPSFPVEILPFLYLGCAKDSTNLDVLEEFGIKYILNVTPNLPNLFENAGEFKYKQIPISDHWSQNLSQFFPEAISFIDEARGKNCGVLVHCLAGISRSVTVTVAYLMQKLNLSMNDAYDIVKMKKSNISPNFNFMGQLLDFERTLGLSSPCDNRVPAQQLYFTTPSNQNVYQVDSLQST
For assay [5], the target named is Voltage-gated potassium channel subunit beta-2 (Rattus norvegicus) (UniProt P62483). In words: inhibitors of rat Kvbeta2 reductase activity – biochemical, NADPH fluorescence, primary screen (AID 622).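 Note: slope of raw intensity against log time taken from 70 to 1610 s.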 The note with it: recombinant KvBeta, 4-cyanobenzaldehyde reduction, at 10 µM, stronger effect = higher value.
Chain of Voltage-gated potassium channel subunit beta-2 (Rattus norvegicus) (P62483 whole entry, looked up): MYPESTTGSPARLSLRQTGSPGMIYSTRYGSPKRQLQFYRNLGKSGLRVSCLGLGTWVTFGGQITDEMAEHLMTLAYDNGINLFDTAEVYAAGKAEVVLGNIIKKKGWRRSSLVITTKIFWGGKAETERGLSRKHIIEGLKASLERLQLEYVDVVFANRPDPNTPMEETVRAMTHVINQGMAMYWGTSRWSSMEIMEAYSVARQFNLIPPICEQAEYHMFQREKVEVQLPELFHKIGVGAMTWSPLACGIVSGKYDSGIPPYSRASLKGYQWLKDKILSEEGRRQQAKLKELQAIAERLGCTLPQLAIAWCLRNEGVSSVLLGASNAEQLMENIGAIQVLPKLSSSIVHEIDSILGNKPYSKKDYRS
For assay [6] the target is unchanged. As to the kind of experiment: enhancers of rat Kvbeta2 NADPH turnover – biochemical, NADPH fluorescence, primary screen (AID 623;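 active = NADPH fluorescence slope more negative than the mean of all samples by about 3 SD, 99.7% confidence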;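 note: fluorescence intensity change per second fitted from 20 to 320 s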). Conditions: Recombinant KvBeta, NADPH fluorescence decrease slope, 10 min; at 10 µM; stronger effect = lower value.
For assay [7], the target named is Muscarinic acetylcholine receptor M4 (Homo sapiens) (UniProt P08173). In words: M4-linked GIRK flux change, two-sided – cell-based, HEK293 M4/GIRK, thallium flux, BTC-AM, M4 allosteric agonist project, primary screen (AID 625;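 active = fluorescence slope after compound addition differing from the mean of all tested samples at 99.7% confidence, mostly higher but some lower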;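 note: thallium influx through GIRK channels coupled to M4 in HEK293 cells with BTC-AM dye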). Conditions: at 10 µM, actives lie on both sides. In a few lines: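 Material: HEK293 cells with M4 receptor and GIRK channels; Times: cells overnight at 37 °C, BTC-AM loading 1 h, reads 2 min total; Technique: kinetic BTC-AM fluorescence sampled at 1 Hz, 10 s pre-addition baseline; Read-out basis: slope over 15–24 s of trace normalized to starting intensity; Controls: carbachol positive, DMSO negative.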
Chain of Muscarinic acetylcholine receptor M4 (Homo sapiens) (P08173 whole entry, looked up): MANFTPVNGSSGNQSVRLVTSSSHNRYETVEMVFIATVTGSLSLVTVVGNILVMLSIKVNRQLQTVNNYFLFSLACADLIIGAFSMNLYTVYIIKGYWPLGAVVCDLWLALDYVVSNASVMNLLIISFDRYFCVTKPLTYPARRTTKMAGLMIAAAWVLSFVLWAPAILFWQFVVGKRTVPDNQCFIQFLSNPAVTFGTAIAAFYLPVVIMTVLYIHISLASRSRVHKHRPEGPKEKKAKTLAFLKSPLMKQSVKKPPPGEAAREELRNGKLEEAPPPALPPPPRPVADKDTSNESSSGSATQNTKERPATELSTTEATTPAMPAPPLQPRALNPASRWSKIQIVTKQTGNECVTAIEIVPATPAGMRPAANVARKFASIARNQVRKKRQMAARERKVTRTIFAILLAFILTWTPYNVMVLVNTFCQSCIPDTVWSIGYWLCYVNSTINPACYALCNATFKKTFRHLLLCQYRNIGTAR

The nature of assay [8]: inhibitors of larval lipid processing in zebrafish, primary screen, whole organism, PED6 fluorescence, gall bladder and intestine (AID 686;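 active = a full or partial loss of lipid-probe fluorescence in the fish gall bladder, intestine or both, judged by eye; inactive = no fluorescence loss, or compound toxic to the fish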;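 note: larvae 5 to 7 days old with five fish per well; signal comes from phospholipase A2 cleavage of quenched PED6 carried via bile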). Conditions: Zebrafish larvae PED6 lipid processing, fluorescence scoring; screened at 20 µM (by protocol). In a few lines:
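Incubation: overnight exposure of larvae to compound plus PED6 / Test system: live zebrafish larvae aged 5-7 days, whole organism / Amount: 5 larvae per well / Read-out basis: visual per-well fluorescence inhibition score / Signal: visual fluorescence microscopy scoring of gall bladder, gut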

Assay [9] in a line: loss of swimming-algae plug formation – whole organism, Chlamydomonas reinhardtii, WT vs cilia-less mutant, absorbance, 96-well, primary screen (AID 463189;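 active = inhibition at or above 50% relative to wild type and mutant plate controls; inactive = inhibition below 50%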;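 note: 0% = wild type cc124 cells in DMSO and 100% = ciliumless bld1 mutant cells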). Conditions: Chlamydomonas reinhardtii gravitaxis, OD600 absorbance, 2 days; at 10 µM; stronger effect = higher value.
Where [10] appears, read: measured here: cell density z-score.
Where [11] appears, read: measured here: nuclear c-Myc green intensity z-score.
Where [12] appears, read: measured here: nuclear pErk red intensity z-score, stronger effect = higher value.

For the molecule `CC(C)COc1ccc(C(=O)NC(CC(C)C)C(=O)O)cc1` (stereo not given), in [1], the cell count is 649. Moreover, the inhibition in [1] is 9.2% (inactive); in [2], -19.5% (inactive); in assay [4], -13.3% (inactive); in assay [9], 25.1% (inactive). Also, the nuclei count in assay [2] came out at 84.1%. Also, the z-score in [3] (setting [10]) was -0.492; in assay [3] (setting [11]), 0.0237; in [3] (setting [12]), 0.136. Moreover, the fluorescence slope was -0.484 (inactive) in [5] and 0.00574 (inactive) in assay [7]. Besides, in assay [6], the NADPH fluorescence slope was -4.8e-05 (inactive). Further, the molecule was classed as inactive in assay [8].

Turning to `COc1ccc2c(c1OC)C(=O)OC2c1c(O)nc(SC)n(-c2ccccc2)c1=O` (stereo not given), in assay [1], the cell count worked out at 494. The inhibition in assay [1] is 4.1% (inactive); in assay [2] it was -192% (inactive); in assay [4], 29.7% (inactive); in assay [9], -18.2% (inactive). This molecule also had a nuclei count in [2] of 115%. Moreover, the values for the z-score in [3] (setting [10]), in [3] (setting [11]) and in [3] (setting [12]) were 1.24, 1.53 and -0.802, respectively. Further, the fluorescence slope is -0.39 (inactive) in [5] and 0.00866 (inactive) in [7]. Also, in [6], the NADPH fluorescence slope is -6.5e-05 (inactive). In assay [8], the result was inactive.

As for `C=CCn1c(N)c(C(=O)Nc2ccccc2)c2nc3ccccc3nc21`, in assay [1], the cell count turned out to be 628. Also, the inhibition in assay [1] was 9.1% (inactive); in assay [2], -27.4% (inactive); in [4], 9.07% (inactive); in [9], 59.2% (active). In assay [2], this molecule showed a nuclei count of 121%. Besides, the z-score was 1.06 in [3] (setting [10]), -1.1 in assay [3] (setting [11]) and -0.334 in assay [3] (setting [12]). In addition, the fluorescence slope is -0.398 (inactive) in assay [5] and 0.00512 (inactive) in assay [7]. The NADPH fluorescence slope in assay [6] was -1.8e-05 (inactive). Besides, the outcome in assay [8] is “active; no signal in intestine only”.

For the molecule `CN(C)CCCN(CCCNC(=O)/C=N/O)Cc1ccccc1`, the cell count in assay [1] is 652. Besides, the inhibition in [1] was -10.5% (inactive); in assay [2] it was -38% (inactive); in assay [4] it was -2.09% (inactive); in assay [9], 8.7% (inactive). For the same molecule, in [2], the nuclei count turned out to be 181%. Besides, the z-score was -1.02 in [3] (setting [10]), -0.157 in assay [3] (setting [11]) and 0.798 in assay [3] (setting [12]). The fluorescence slope was -0.495 (inactive) in assay [5] and 0.00839 (inactive) in assay [7]. Further, the NADPH fluorescence slope in assay [6] was -5.8e-05 (inactive). Also, the call in assay [8] was inactive.

Take `CCSc1nc2sc3c(c2c2nnc(SCC(=O)NCc4ccco4)n12)CCCC3`: the cell count in [1] was 550. Further, the inhibition in [1] is -5.1% (inactive); in [2], -12.4% (inactive); in [4], 1.9e-07% (inactive); in assay [9], 9.13% (inactive). The same molecule had a nuclei count in assay [2] of 178%. Further, the z-score was -0.011 in assay [3] (setting [10]), -1.17 in assay [3] (setting [11]) and -1.17 in [3] (setting [12]). For the same molecule, the fluorescence slope in [5] is -0.399 (inactive); in assay [7], 0.00576 (inactive). Besides, in assay [6], the NADPH fluorescence slope was -1.1e-05 (inactive). Also, in [8], the call was inactive.

As to `Cc1nn(CC(=O)NCCN2CCOCC2)c(=O)c2ccccc12`, the cell count in assay [1] amounted to 472. Also, the inhibition in assay [1] is 4.4% (inactive); in assay [2], -0.8% (inactive); in assay [4], 5.95% (inactive); in [9], 27.9% (inactive). In [2], this molecule yielded a nuclei count of 116%. In addition, the results for the z-score in assay [3] (setting [10]), in [3] (setting [11]) and in assay [3] (setting [12]) were -1.02, -0.0587 and 0.79, respectively. For the same molecule, the fluorescence slope in assay [5] is -0.469 (inactive); in assay [7], 0.00615 (inactive). For the same molecule, the NADPH fluorescence slope in [6] was -3.4e-05 (inactive). In addition, in assay [8], the result was inactive.

As to `Cn1cccc1/C=N/n1cnnc1`, the cell count in assay [1] turned out to be 561. Moreover, the inhibition in assay [1] is 0.9% (inactive); in [2], -164% (inactive); in assay [4], -4.59% (inactive); in [9], -1.85% (inactive). The nuclei count in [2] turned out to be 130%. For the same molecule, the results for the z-score in assay [3] (setting [10]), in [3] (setting [11]) and in [3] (setting [12]) were 0.378, -0.4 and -0.934, respectively. The fluorescence slope in assay [5] is -0.452 (inactive); in assay [7] it was 0.0051 (inactive). Moreover, in assay [6], the NADPH fluorescence slope is -0.000125 (inactive). In [8], the outcome was inactive.

With `CCOC(=O)C(C(=O)OCC)N(C#N)c1nc(SC)nc(N(C)C)n1`, the cell count in [1] stood at 607. Also, the inhibition was -2.8% (inactive) in assay [1], 42.8% (inactive) in assay [2], 33.3% (inactive) in [4] and -15.2% (inactive) in assay [9]. The molecule further displayed a nuclei count in [2] of 86.4%. The z-score in assay [3] (setting [10]) is -3.26; in assay [3] (setting [11]), 2.37; in [3] (setting [12]), 4.3. The values for the fluorescence slope in [5] and in assay [7] were -0.457 (inactive) and 0.00538 (inactive), respectively. In addition, in assay [6], the NADPH fluorescence slope was -5e-05 (inactive). Moreover, in assay [8], the call was inactive.

As for `O=C1OC(N2CCN(C/C=C/c3ccccc3)CC2)c2ccccc21` (stereo not given), the cell count in assay [1] amounted to 390. The inhibition was -1.2% (inactive) in assay [1], -65.2% (inactive) in [2], 14% (inactive) in assay [4] and 28.9% (inactive) in assay [9]. This molecule also yielded a nuclei count in assay [2] of 168%. Besides, the z-score is 0.231 in assay [3] (setting [10]), -0.597 in assay [3] (setting [11]) and 0.38 in assay [3] (setting [12]). Besides, the fluorescence slope was -0.458 (inactive) in [5] and 0.00426 (inactive) in [7]. In addition, the NADPH fluorescence slope in assay [6] was -0.000109 (inactive). In addition, in assay [8], the molecule was called inactive.

For `CCCCN(CCCC)C(=O)CSc1nnc2n(C)c(=O)c3c4c(sc3n12)CCCC4`, the cell count in assay [1] is 496. In addition, the inhibition in assay [1] is -18.2% (inactive); in assay [2] it was -94.2% (inactive); in [4], 7.93% (inactive); in assay [9], 84% (active). In assay [2], this molecule returned a nuclei count of 142%. Moreover, the z-score in assay [3] (setting [10]) is 2.28; in [3] (setting [11]) it was -1.51; in assay [3] (setting [12]) it was -0.0585. Besides, the values for the fluorescence slope in [5] and in [7] were -0.463 (inactive) and 0.00616 (inactive), respectively. Moreover, the NADPH fluorescence slope in assay [6] was -4.6e-05 (inactive). The outcome in assay [8] was inactive.

Broadly, the inhibition is the drop in the measured response relative to a control, in per cent.
